For one data set, the system named is MG-63. Nature of the data set: Induction of apoptosis against human MG63 cells after 72 hrs. The class given is functional, cell-based. The gist of the method:
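MG-63 osteosarcoma cells, double thymidine block (2.5 mM, 12 h each) for S-phase synchronization. Treated 3 days at 10^-5 and 10^-6 M in DMEM. Permeabilized with 0.2% Triton X plus RNase, 37 °C for 1 h. Stained with propidium iodide 50 µg/mL, 4 °C for 20 min. DNA content by flow cytometry, 488 nm. Mean ± SD of three independent experiments.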

Data set [1] has as its system Vitamin K-dependent gamma-carboxylase (Mus musculus). Briefly: Ratio of Vmax to Km assessed as 14CO2 incorporation for 30 mins.
Substrate in data set [2]: CC(C)=CCC/C(C)=C/CC/C(C)=C/CC/C(C)=C/CC1=C(C)C(=O)c2ccccc2C1=O
Briefly: (§1) Activity for gamma-glutamylcarboxylase assessed as 14CO2 incorporation. The method in brief: (§2)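 Mouse liver microsomal γ-glutamylcarboxylase. Reduced (hydroquinone) vitamin K as cofactor, 8 concentrations. Fixed enzyme level with 3.6 mM FLEEL substrate. Buffer: 16 µM ProFIX19 propeptide, 1.4 mM NaH14CO3, 25 mM MOPS pH 7.0, 500 mM NaCl, 0.16% phosphatidylcholine, 0.16% CHAPS, 8 mM DTT, 0.8 M ammonium sulfate. 14CO2 incorporated into peptide over 30 min counted by scintillation. Km and Vmax from initial rates by double-reciprocal plot.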

Substrate in data set [3]: CC1=C(C/C=C(\C)CC/C=C(\C)CC/C=C(\C)CC/C=C(\C)CO)C(=O)c2ccccc2C1=O
The description is as §1. The method in brief:
as §2

Substrate in data set [4]: CC(C)=CCC/C(C)=C/CC/C(C)=C/CC/C(C)=C/CC1=C(C)C(=O)c2ccccc2C1=O
Briefly: (§3) Activity for gamma-glutamylcarboxylase assessed as 14CO2 incorporation for 30 mins. The method in brief: as §2

Substrate in data set [5]: CC1=C(C/C=C(\C)CC/C=C(\C)CC/C=C(\C)CC/C=C(\C)CO)C(=O)c2ccccc2C1=O
The description is as §3. The method in brief: as §2

In the case of `CC1=C(C/C=C(\C)CC/C=C(\C)CC/C=C(\C)C=O)C(=O)c2ccccc2C1=O`, in the data set with MG-63, the Activity result was “Dose-dependent effect”.
Turning to `CC(C)=CCC/C(C)=C/CC/C(C)=C/CC/C(C)=C/CC1=C(C)C(=O)c2ccccc2C1=O`, in the data set on MG-63, the Activity entry is “Dose-dependent effect”.
Consider `CC1=C(C/C=C(\C)CC/C=C(\C)CC/C=C(\C)CC/C=C(\C)C=O)C(=O)c2ccccc2C1=O`, for which, in the data set on MG-63, the Activity entry was “Dose-dependent effect”.
Consider `CC1=C(C/C=C(\C)CC/C=C(\C)CO)C(=O)c2ccccc2C1=O`, for which, in the data set with MG-63, the Activity entry is “Dose-dependent effect”.
On to `CC1=C(C/C=C(\C)CC/C=C(\C)CC/C=C(\C)CO)C(=O)c2ccccc2C1=O`, for which the Activity entry in the data set on MG-63 was “Dose-dependent effect”.
With `CC(C)=CCC/C(C)=C/CC1=C(C)C(=O)c2ccccc2C1=O`, in the data set with MG-63, the Activity result is “Dose-dependent effect”.
In the case of `CC(C)=CCC/C(C)=C/CC/C(C)=C/CC1=C(C)C(=O)c2ccccc2C1=O`, the Activity entry with MG-63 was “Dose-dependent effect”.
As to `CC1=C(C/C=C(\C)CC/C=C(\C)CC/C=C(\C)CC/C=C(\C)CO)C(=O)c2ccccc2C1=O`, in data set [1], the Vmax/Km amounted to 50 pmol/microM. The Activity entry in the data set on MG-63 was “Dose-dependent effect”.
`CC1=C(C/C=C(\C)CC/C=C(\C)C=O)C(=O)c2ccccc2C1=O`: the Activity entry in the data set with MG-63 is “Dose-dependent effect”.

B1: Vitamin K-dependent gamma-carboxylase (Homo sapiens), P38435 (protein)
chain: MAVSAGSARTSPSSDKVQKDKAELISGPRQDSRIGKLLGFEWTDLSSWRRLVTLLNRPTDPASLAVFRFLFGFLMVLDIPQERGLSSLDRKYLDGLDVCRFPLLDALRPLPLDWMYLVYTIMFLGALGMMLGLCYRISCVLFLLPYWYVFLLDKTSWNNHSYLYGLLAFQLTFMDANHYWSVDGLLNAHRRNAHVPLWNYAVLRGQIFIVYFIAGVKKLDADWVEGYSMEYLSRHWLFSPFKLLLSEELTSLLVVHWGGLLLDLSAGFLLFFDVSRSIGLFFVSYFHCMNSQLFSIGMFSYVMLASSPLFCSPEWPRKLVSYCPRRLQQLLPLKAAPQPSVSCVYKRSRGKSGQKPGLRHQLGAAFTLLYLLEQLFLPYSHFLTQGYNNWTNGLYGYSWDMMVHSRSHQHVKITYRDGRTGELGYLNPGVFTQSRRWKDHADMLKQYATCLSRLLPKYNVTEPQIYFDIWVSINDRFQQRIFDPRVDIVQAAWSPFQRTSWVQPLLMDLSPWRAKLQEIKSSLDNHTEVVFIADFPGLHLENFVSEDLGNTSIQLLQGEVTVELVAEQKNQTLREGEKMQLPAGEYHKVYTTSPSPSCYMYVYVNTTELALEQDLAYLQELKEKVENGSETGPLPPELQPLLEGEVKGGPEPTPLVQTFLRRQQRLQEIERRRNTPFHERFFRFLLRKLYVFRRSFLMTCISLRNLILGRPSLEQLAQEVTYANLRPFEAVGELNPSNTDSSHSNPPESNPDPVHSEF
With B1, the Michaelis constant (Km) stood at 13.3 µM in data set [2] and 2 µM in data set [3]. Besides, the Vmax in data set [4] was determined as 126 pmol; in data set [5], 99.9 pmol.

The record behind these values is ChEMBL document CHEMBL1143934, “Design and synthesis of biologically active analogues of vitamin K2: evaluation of their biological activities with cultured human cell lines” (Bioorg Med Chem, 2008).
